Measured values published in ChEMBL document CHEMBL1124260, “Synthesis and antitumor activity of quaternary ellipticine glycosides, a series of novel and highly active antitumor agents” (1988).
Where “and” joins values, the source holds several entries; their conditions need not be identical. Identical values can stand only once.

Tests used:
[1] = tested on: Mus musculus; assay: Number of survivors out of 6 ip implanted EAC leukemia mouse tested after 80 days at 10 mg/kg; type: functional; details: route intraperitoneal
Procedure, shortened: (§1)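 Drug dissolved and diluted in saline just before use, given ip for 5 consecutive days starting 24 h after implant. Six mice per dose. Survivors counted at 80 days; ILS % taken from mean survival time of treated vs control mice.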

[2] = tested on: Mus musculus; assay: Effect on ip implanted sarcoma 180 by ip administration for 5 days at 20 mg/kg was measured as increase in mean life span; type: functional; details: Sarcoma-180, ip, 120 h, route intraperitoneal
Procedure, shortened: (§2)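 Saline-dissolved drug was dosed ip daily for 5 consecutive days starting 24 h later. Readout was ILS % (mean survival time of treated vs control) over an 80-day observation.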

[3] = tested on: Mus musculus; assay: Effect on ip implanted sarcoma 180 by ip administration for 5 days at 40 mg/kg was measured as increase in mean life span; type: functional; details: Sarcoma-180, ip, 120 h, route intraperitoneal; procedure, shortened: as §2
[4] = tested on: Mus musculus; assay: Effect on ip implanted sarcoma 180 by ip administration for 5 days at 80 mg/kg was measured as increase in mean life span; type: functional; details: Sarcoma-180, ip, 120 h, route intraperitoneal; procedure, shortened: as §2
[5] = tested on: Mus musculus; assay: Antitumor activity against ip implanted L1210 leukemia in mouse after ip administration of 1.25 mg/kg for 5 days expressed as increase in mean life span; type: functional; details: 120 h, route intraperitoneal
Procedure, shortened: (§3)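 Drug was dissolved in 0.9% NaCl, diluted just before use and given ip once daily for 5 consecutive days, starting 24 h after transplant. ILS % = mean survival time of treated vs control mice, observed for 80 days.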

[6] = tested on: Mus musculus; assay: Number of survivors out of 6 ip implanted P388 leukemia mouse tested after 80 days at 10 mg/kg; type: functional; details: route intraperitoneal
Procedure, shortened: (§4)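 P388 leukemia, 10^6 ascitic cells implanted ip in female BDF1 mice. Drug in saline given ip for 5 consecutive days from 24 h after transplant. Groups of six per dose level. Survivors/total recorded at the 80-day end of observation; ILS % from treated/control mean survival time.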

[7] = tested on: Mus musculus; assay: Number of survivors out of 6 ip implanted P388 leukemia mouse tested after 80 days at 20 mg/kg; type: functional; details: route intraperitoneal; procedure, shortened: as §4
[8] = tested on: Mus musculus; assay: Number of survivors out of 6 ip implanted P388 leukemia mouse tested after 80 days at 40 mg/kg; type: functional; details: route intraperitoneal; procedure, shortened: as §4
[9] = tested on: Mus musculus; assay: Number of survivors out of 6 ip implanted sarcoma 180 leukemia mouse tested after 80 days at 40 mg/kg; type: functional; details: route intraperitoneal; procedure, shortened: as §1
[10] = tested on: Mus musculus; assay: Number of survivors out of 6 ip-ip implanted EAC leukemia mouse tested after 80 days at 80 mg/kg; type: functional; procedure, shortened: as §1
[11] = tested on: Mus musculus; assay: Number of survivors out of 6 ip-ip implanted L1210 leukemia mouse tested after 80 days at 20 mg/kg; type: functional
Procedure, shortened: (§5)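 Female BDF1 mice implanted ip with ascitic fluid holding 10^5 L1210 cells. Saline-dissolved drug given ip daily on days 1-5, starting 24 h after implant. Six mice per dose group, followed 80 days. Survivors/total counted at day 80; ILS % from mean survival time vs controls.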

[12] = tested on: Mus musculus; assay: Number of survivors out of 6 ip-ip implanted L1210 leukemia mouse tested after 80 days at 40 mg/kg; type: functional; procedure, shortened: as §5
[13] = tested on: Mus musculus; assay: Number of survivors out of 6 ip-iv implanted L1210 leukemia mouse tested after 80 days at 30 mg/kg; type: functional
Procedure, shortened: (§6)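 Female BDF1 mice bearing ip-implanted leukemia: 10^5 cells for L1210, 10^6 cells for P388. Drug dissolved in saline, given iv for 5 consecutive days beginning 24 h post-implant. Six mice per dose. Survivors scored at 80 days; ILS % from mean survival time relative to controls.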

[14] = tested on: Mus musculus; assay: Number of survivors out of 6 ip-iv implanted P388 leukemia mouse tested after 80 days at 20 mg/kg; type: functional; procedure, shortened: as §6
[15] = tested on: Mus musculus; assay: Effect on ip implanted EAC by ip administration at 20 mg/kg was for 5 days measured as increase in mean life span; type: functional; details: 120 h, route intraperitoneal
Procedure, shortened: (§7)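 Drug in 0.9% NaCl was given ip for 5 consecutive days from 24 h after inoculation. ILS % came from treated vs control mean survival time, followed for 80 days.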

[16] = tested on: Mus musculus; assay: Effect on ip implanted EAC by ip administration for 5 days at 10 mg/kg was measured as increase in mean life span; type: functional; details: 120 h, route intraperitoneal; procedure, shortened: as §7
[17] = tested on: Mus musculus; assay: Antitumor activity against ip implanted L1210 leukemia in mouse after ip administration of 10 mg/kg for 5 days expressed as increase in mean life span; type: functional; details: Mus musculus, L1210, ip, 120 h, route intraperitoneal; procedure, shortened: as §3
[18] = tested on: Mus musculus; assay: Antitumor activity against ip implanted L1210 leukemia in mouse after ip administration of 20 mg/kg for 5 days expressed as increase in mean life span; type: functional; details: 120 h, route intraperitoneal; procedure, shortened: as §3
[19] = tested on: Mus musculus; assay: Antitumor activity against ip implanted L1210 leukemia in mouse after ip administration of 30 mg/kg for 5 days expressed as increase in mean life span; type: functional; details: Mus musculus, L1210, ip, 120 h, route intraperitoneal; procedure, shortened: as §3
[20] = tested on: Mus musculus; assay: Antitumor activity against ip implanted L1210 leukemia in mouse after ip administration of 40 mg/kg for 5 days expressed as increase in mean life span; type: functional; details: 120 h, route intraperitoneal; procedure, shortened: as §3
[21] = tested on: Mus musculus; assay: Antitumor activity against ip implanted L1210 leukemia in mouse after ip administration of 5 mg/kg for 5 days expressed as increase in mean life span; type: functional; details: Mus musculus, L1210, ip, 120 h, route intraperitoneal; procedure, shortened: as §3
[22] = tested on: Mus musculus; assay: Antitumor activity against iv implanted L1210 leukemia in mouse after ip administration of 10 mg/kg for 5 days expressed as increase in mean life span; type: functional
[23] = tested on: Mus musculus; assay: Antitumor activity against iv implanted L1210 leukemia in mouse after ip administration of 20 mg/kg for 5 days expressed as increase in mean life span; type: functional
[24] = tested on: Mus musculus; assay: Number of survivors out of 6 ip implanted L1210 leukemia mouse, tested after 80 days at 30 mg/kg; type: functional; details: route intraperitoneal; procedure, shortened: as §5
[25] = tested on: Mus musculus; assay: Effect on ip implanted EAC by ip administration for 5 days at 40 mg/kg was measured as increase in mean life span; type: functional; details: 120 h, route intraperitoneal; procedure, shortened: as §7
[26] = tested on: Mus musculus; assay: Effect on ip implanted EAC by ip administration for 5 days at 5 mg/kg was measured as increase in mean life span; type: functional; details: 120 h, route intraperitoneal; procedure, shortened: as §7
[27] = tested on: Mus musculus; assay: Effect on ip implanted EAC by ip administration for 5 days at 80 mg/kg was measured as increase in mean life span; type: functional; details: 120 h, route intraperitoneal; procedure, shortened: as §7
[28] = tested on: Mus musculus; assay: Effect on ip implanted sarcoma 180 by ip administration for 5 days at 10 mg/kg was measured as increase in mean life span; type: functional; details: Sarcoma-180, ip, 120 h, route intraperitoneal; procedure, shortened: as §2
[29] = tested on: Mus musculus; assay: Inhibition of sc implanted syngeneic colon 38 carcinoma by ip administration at 20 mg/kg was on 1, 3, 5, 7, 9 days measured as inhibition ratio; type: functional; details: route subcutaneous
Procedure, shortened: (§8)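 Tumor homogenate (70 mg) implanted into the axillary region of female BDF1 mice. Drug dissolved in 0.9% NaCl and diluted with saline just before use, then given ip on days 1, 3, 5, 7 and 9. Tumor length and width were measured by caliper on day 20 after inoculation and converted to estimated weight. Result reported as treated vs control tumor weight, T/C %.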

[30] = tested on: Mus musculus; assay: Inhibition of sc implanted syngeneic colon 38 carcinoma by ip administration at 30 mg/kg was on 1, 3, 5, 7, 9 days measured as inhibition ratio; type: functional; details: route subcutaneous; procedure, shortened: as §8
[31] = tested on: Mus musculus; assay: Inhibition of sc implanted syngeneic colon 38 carcinoma by ip administration at 40 mg/kg was on 1, 3, 5, 7, 9 days measured as inhibition ratio; type: functional; details: route subcutaneous; procedure, shortened: as §8
[32] = tested on: Mus musculus; assay: Inhibition of sc implanted syngeneic colon 38 carcinoma by ip administration at 50 mg/kg was on 1, 3, 5, 7, 9 days measured as inhibition ratio; type: functional; details: route subcutaneous; procedure, shortened: as §8
[33] = tested on: Mus musculus; assay: Number of survivors out of 6 ip-ip implanted EAC leukemia mouse tested after 80 days at 40 mg/kg; type: functional; procedure, shortened: as §1
[34] = tested on: Mus musculus; assay: Number of survivors out of 6 ip implanted sarcoma 180 leukemia mouse tested after 80 days at 80 mg/kg; type: functional; details: route intraperitoneal; procedure, shortened: as §1
[35] = tested on: Mus musculus; assay: Number of survivors out of 6 ip-ip implanted EAC leukemia mouse tested after 80 days at 20 mg/kg; type: functional; procedure, shortened: as §1
[36] = tested on: Mus musculus; assay: Effect on ip implanted syngeneic B16 melanoma by ip administration of 20 mg/kg for 9 days measured as increase in mean life span; details: 216 h
[37] = tested on: Mus musculus; assay: Effect on ip implanted syngeneic B16 melanoma by ip administration for 9 days at 5 mg/kg was measured as increase in mean life span; details: 216 h
[38] = tested on: Mus musculus; assay: Effect on ip implanted syngeneic B16 melanoma by ip administration for 9 days at 10 mg/kg was measured as increase in mean life span; details: 216 h
[39] = tested on: Mus musculus; assay: Effect on ip implanted syngeneic B16 melanoma by ip administration for 9 days at 2.5 mg/kg was measured as increase in mean life span; details: 216 h
[40] = tested on: Mus musculus; assay: Antitumor activity against ip implanted P388 leukemia in mouse after iv administration of 10 mg/kg for 5 days expressed as increase in mean life span; details: 120 h
[41] = tested on: Mus musculus; assay: Antitumor activity against ip implanted P388 leukemia in mouse after iv administration of 20 mg/kg for 5 days expressed as increase in mean life span; details: 120 h
[42] = tested on: Mus musculus; assay: Antitumor activity against ip implanted L1210 leukemia in mouse after iv administration of 30 mg/kg for 5 days expressed as increase in mean life span; details: 120 h

Cc1c2cc[n+]([C@@H]3OC[C@H](O)[C@H](O)[C@H]3O)cc2c(C)c2c1[nH]c1ccc(O)cc12.[Br-]
Cures@ 10mg/kg [1]: 1
ILS at 20 mg/kg [2]: 282%
ILS at 40 mg/kg [3]: > 339%
ILS at 80 mg/kg [4]: > 353%
ILS at 1.25 mg/kg [5]: 37%
Cures [6]: 1
Cures [7]: 3
Cures [8]: 6
Cures@ 40mg/kg [9]: 2
Cures [10]: 5
Cures [11]: 1
Cures [12]: 4
Cures [13]: 2
Cures [14]: 2
ILS at 20 mg/kg [15]: > 338%
ILS at 10 mg/kg [16]: > 297%
ILS at 10 mg/kg [17]: 113%
ILS at 20 mg/kg [18]: > 251%
ILS at 30 mg/kg [19]: > 860%
ILS at 40 mg/kg [20]: > 713%
ILS at 5 mg/kg [21]: 57%
ILS [22]: 82% and >214%
ILS [23]: 198% and >549%
Cures [24]: 5
ILS at 40 mg/kg [25]: > 518%
ILS at 5 mg/kg [26]: 95%
ILS at 80 mg/kg [27]: > 492%
ILS at 10 mg/kg [28]: 117%
T/C @ 20mg/kg [29]: 66%
T/C @ 30mg/kg [30]: 59%
T/C @ 40mg/kg [31]: 7%
T/C @ 50mg/kg [32]: 4%
Cures@ 40mg/kg [33]: 5
Cures@ 80 mg/kg [34]: 2
Cures@ 20mg/kg [35]: 1
ILS at 20 mg/kg [36]: 60%
ILS at 5 mg/kg [37]: 44%
ILS at 10 mg/kg [38]: 46%
ILS at 2.5 mg/kg [39]: 38%
ILS at 10 mg/kg [40]: 83%
ILS at 20 mg/kg [41]: > 394%
ILS at 30 mg/kg [42]: > 344%
